{"data": "Results of several laboratories", "effect on": "enzyme activity", "mode": "inhibitor", "PIK3CD": "Phosphatidylinositol 4,5-bisphosphate 3-kinase catalytic subunit delta isoform (PIK3CD, Homo sapiens, UniProt O00329)", "KIT": "Mast/stem cell growth factor receptor Kit (KIT, Homo sapiens, UniProt P10721)"}
{"target": "PIK3CD", "method": "ADP detection", "IC50 [nM]": 88.9, "SMILES": "Cc1cccc(N=C2C(=O)Nc3ccccc32)c1"}
{"target": "KIT", "IC50 [nM]": 512, "SMILES": "Cc1n[nH]c2ccc3nc(-c4ccc(C(=O)NCCN(C)C)cc4F)c4c(c3c12)CCCC4"}
{"target": "Prostaglandin reductase 2 (Homo sapiens, UniProt Q8N8N7)", "notes": "lysate", "IC50 [nM]": 176, "SMILES": "COc1ccccc1N1CCN(C(=O)c2cccc(S(=O)(=O)n3cncn3)c2)CC1"}
{"target": "PIK3CD", "method": "ADP detection", "IC50 [nM]": 139, "SMILES": "O=C1C(=Nc2ccccc2I)c2ccccc2N1Cc1ccc(Br)cc1"}
{"target": "PIK3CD", "method": "radiometric", "IC50 [nM]": 9500, "SMILES": "CN(C)C(=O)c1cc2cnc(Nc3ccc(-c4ccc5c(=O)cc(N6CCNCC6)oc5c4)cc3)nc2n1C1CCCC1"}
{"target": "PIK3CD", "method": "ADP detection", "IC50 [nM]": 765, "SMILES": "O=C1Nc2ccccc2/C1=N\\c1ccc(Cl)cc1"}
{"target": "KIT", "IC50 [nM]": 249, "SMILES": "CN(C)CCNC(=O)c1ccc(-c2nc3ccc4[nH]ncc4c3c3c2CCCCC3)c(F)c1"}
{"target": "PIK3CD", "method": "ADP detection", "IC50 [nM]": 83.7, "SMILES": "O=C1Nc2ccccc2C1=Nc1cccc(Cl)c1"}
{"target": "PIK3CD", "method": "radiometric", "IC50 [nM]": 897, "SMILES": "CN(C)C(=O)c1cc2cnc(Nc3ccc(-c4ccc5c(=O)cc(N6CCOCC6)oc5c4)cc3)nc2n1C1CCCC1"}
{"target": "KIT", "IC50 [nM]": 208, "SMILES": "Cc1n[nH]c2ccc3nc(-c4ccc(C(=O)NCCN(C)C)cc4)c4c(c3c12)CCCC4"}
{"target": "PIK3CD", "method": "radiometric", "IC50 [nM]": "> 10000", "SMILES": "COc1ccc(-c2cc(=O)c3cccc(Nc4ncc5cc(C(=O)N(C)C)n(C6CCCC6)c5n4)c3o2)cc1"}
{"target": "PIK3CD", "method": "ADP detection", "IC50 [nM]": 21.9, "SMILES": "Cc1cccc(N=C2C(=O)N(Cc3ccccc3)c3ccccc32)c1"}
{"target": "KIT", "IC50 [nM]": 990, "SMILES": "CN(C)CCNC(=O)c1ccc(-c2nc3ccc4[nH]ncc4c3c3c2CCCCC3)cc1"}
{"target": "PIK3CD", "method": "radiometric", "IC50 [nM]": "> 10000", "SMILES": "CN(C)C(=O)c1cc2cnc(Nc3cccc4c(=O)cc(N5CCOCC5)oc34)nc2n1C1CCCC1"}
{"target": "PIK3CD", "method": "ADP detection", "IC50 [nM]": 233, "SMILES": "Cc1ccc(CN2C(=O)C(=Nc3c(C(C)C)cccc3C(C)C)c3ccccc32)cc1"}
{"target": "KIT", "IC50 [nM]": 150, "SMILES": "CCc1nc(C(N)=O)c(Nc2ccc(N3CCC(N4CCN(C)CC4)CC3)c(OC)c2)nc1NC1CCOCC1"}
{"target": "PIK3CD", "method": "radiometric", "IC50 [nM]": 40.5, "SMILES": "CN(C)C(=O)c1cc2cnc(Nc3ccc(-c4cccc5c(=O)cc(N6CCOCC6)oc45)c(F)c3)nc2n1C1CCCC1"}
{"target": "Receptor tyrosine-protein kinase erbB-4 (ERBB4, Homo sapiens, UniProt Q15303)", "method": "TR-FRET", "IC50 [nM]": 13.9, "SMILES": "COc1c(Cl)cccc1Nc1c(-c2ccncc2OC[C@@H]2COCCO2)[nH]c2c1C(=O)NCC2"}
{"target": "PIK3CD", "method": "radiometric", "IC50 [nM]": 725, "SMILES": "CN(C)C(=O)c1cc2cnc(Nc3cc(C(=O)O)cc(-c4ccc5c(=O)cc(N6CCOCC6)oc5c4)c3)nc2n1C1CCCC1"}
{"target": "Casein kinase II subunit alpha (CSNK2A1, Homo sapiens, UniProt P68400)", "IC50 [nM]": 319, "SMILES": "O=C1Nc2ccc(I)cc2/C1=C/c1cc(Br)c(O)c(Br)c1"}
